The LD50 is the dose expected to kill half of the subjects tested. A word on the IC50: it is the midpoint of a concentration-inhibition curve. Read a high IC50 as weaker potency. A word on the T/C: it is the ratio of treated to control. For orientation: solubility means the dissolved amount per volume that the medium holds. A lower solubility goes with little dissolved substance.

Series [1] concerns Mus musculus. Nature of the series: Tumor inhibition (TI) ratio at a dose of 1 mg/kg for 4 day. The series is classed as functional.
The nature of series [2]: Lethal dose when administered intravenously. The series is classed as toxicity. To be noted: mouse, iv.
Series [3] has as its system CV-1. Nature of the series: Compound was tested in vitro for inhibition of growth of cytotoxic CV-1 cell line. The format is functional, cell-based, Homo sapiens. To be noted: Chlorocebus aethiops.
The nature of series [4]: Lethal dose when administered intraperitoneally. The series is classed as toxicity. The settings on record: mouse, ip.
The subject of another series is CX-1. Put plainly: In vitro inhibition of growth of human carcinoma CX-1 cell line (clonogenic assay). The series is classed as functional, cell-based.
A further series concerns KB. Put plainly: In vitro inhibition of growth of KB cells (cytotoxic assay). The series is classed as functional, cell-based, Homo sapiens.
Series [5] has as its system Mus musculus. Put plainly: In vivo ratio of median survival time of drug-treated to control, untreated tumor-bearing mice at a dose of 4 mg/kg for 7 days. The series is classed as functional.
The test system of series [6] is Mus musculus. Nature of the series: In vivo ratio of median survival time of drug-treated to control, untreated tumor-bearing mice at a dose of 5 mg/kg for 3 days. The format is functional.
For series [7], the system named is Mus musculus. Nature of the series: In vivo ratio of median survival time of drug-treated to control, untreated tumor-bearing mice at a dose of 10 mg/kg for 1 day. The format is functional.
Series [8] is described as follows: The solubility in 0.9% saline was determined. The series is classed as ADME.
The nature of series [9]: The solubility in water was determined. The series is classed as ADME.
The test system of series [10] is Mus musculus. Put plainly: In vivo ratio of median survival time of drug-treated to control, untreated tumor-bearing mice at a dose of 10 mg/kg for 5 days. The format is functional.
For series [11], the system named is Mus musculus. Nature of the series: Tumor inhibition (TI) ratio at a dose of 3 mg/kg for 4 day. The format is functional. The method in brief:
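BDF1 mice (male, inbred, 5-week-old, ~1 week acclimation) implanted sc with 5 × 10^5 CA755 cells; compound given iv in 0.9% saline (0.2 mL/20 g body weight), 3 mg/kg/day × 4. Tumors weighed at day 11; inhibition (%) = (A − B)/A × 100, A and B being mean control and treated tumor weights. Five mice per group; Bartlett's, Dunnett's, Scheffé's tests.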

Series [12] deals with Mus musculus. Put plainly: In vivo ratio of median survival time of drug-treated to control, untreated tumor-bearing mice at a dose of 5 mg/kg for 5 days. The format is functional.
Series [13] deals with CV-1. Nature of the series: The IC50 value for 50%inhibition of cells on clonogenic CV-1 […] cytotoxic cell lines. To be noted: Chlorocebus aethiops. The format is functional, cell-based. The method in brief:
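CV-1 cytotoxicity assay: cells seeded at 4×10^4 per 20 mm plate at 37 °C in 5% CO2. Next day, cells were exposed to varying compound concentrations for 1 week, stained with crystal violet, and viable cells counted.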

Series [14] relates to Mus musculus. Put plainly: In vivo ratio of median survival time of drug-treated to control, untreated tumor-bearing mice at a dose of 7 mg/kg for 5 days. The series is classed as functional. The method in brief:
(§1)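 Male Swiss nu/nu mice, about 5 weeks old, acclimated 1 week. LOX melanoma was first grown sc in nude mice, then made into a single-cell suspension with RBCs lysed by ammonium chloride. Each mouse got 2×10^6 LOX cells ip in PBS. From the next day, compound was given ip in 45% hydroxypropyl β-cyclodextrin in water. T/C is median survival of treated over untreated controls, as a percentage. Five mice per group.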

Series [15] concerns Mus musculus. Nature of the series: In vivo ratio of median survival time of drug-treated to control, untreated tumor-bearing mice at a dose of 4 mg/kg for 5 days. The series is classed as functional. In a few lines: as §1
Series [16] has as its system Mus musculus. Put plainly: In vivo ratio of median survival time of drug-treated to control, untreated tumor-bearing mice at a dose of 2 mg/kg for 5 days. The series is classed as functional.
Series [17] relates to Mus musculus. Nature of the series: In vivo ratio of median survival time of drug-treated to control, untreated tumor-bearing mice at a dose of 5 mg/kg for 4 day. The format is functional.

For the compound `CC(=O)[O-].CCn1c(=O)/c(=C2\Sc3ccccc3N2C)s/c1=C\c1sc2ccccc2[n+]1CC`, the TI with Mus musculus [1] was determined as 59.4%. Also, the LD50 in series [2] amounted to 5 mg/kg; in series [4], 30 mg/kg. Also, the IC50 was found to be 1.4 µM with CV-1 [3]; 60 nM with CX-1 (Homo sapiens, CX-1); 60 nM in the series on KB (Homo sapiens, KB). For the same compound, in the series on Mus musculus [5], the T/C worked out at 163%.

Take `CCN1CCS/C1=C\C=c1/s/c(=C\c2sc3c4ccccc4ccc3[n+]2C)n(CC)c1=O`: the IC50 amounted to 30 nM in the series with CX-1 (Homo sapiens, CX-1) and 490 nM in the series on KB (Homo sapiens, KB).

Regarding `CCn1c(=O)/c(=C/C=C2/N(C)c3ccccc3C2(C)C)s/c1=C\c1oc2c3ccccc3ccc2[n+]1CC.Cc1ccc(S(=O)(=O)[O-])cc1`, the T/C with Mus musculus [6] is reported as 94%. The IC50 with CX-1 (Homo sapiens, CX-1) came to 10 nM; in the series with KB (Homo sapiens, KB), 270 nM.

As to `CC(=O)[O-].CCN1C(C)=CS/C1=C\C=c1/s/c(=C\c2sc3ccccc3[n+]2CC)n(CC)c1=O`, the IC50 with CX-1 (Homo sapiens, CX-1) is 60 nM; with KB (Homo sapiens, KB), 250 nM. Also, in the series with Mus musculus [7], the T/C is 138%.

Regarding `CCn1c(=O)/c(=C2\Sc3ccccc3N2C)s/c1=C\c1cccc[n+]1CC.[I-]`, the results for the solubility in series [8] and in series [9] were less than 100 µg/mL and 200 µg/mL, respectively. Besides, the values for the IC50 with CX-1 (cx-1) and with KB (kb) were 800 nM and 46800 nM, respectively.

Consider `CCN1/C(=C/C=c2\s/c(=C\c3sc4ccc5ccccc5c4[n+]3CC)n(CC)c2=O)Sc2ccc3ccccc3c21.Cc1ccc(S(=O)(=O)[O-])cc1`, for which the T/C in the series on Mus musculus [10] worked out at 126%. Also, the half-inhibitory concentration (IC50) turned out to be 40 nM with CX-1 (Homo sapiens, CX-1) and 210 nM in the series on KB (Homo sapiens, KB).

`CCN1CCS/C1=C\C=c1/s/c(=C\c2sc3c4ccccc4ccc3[n+]2CCO)n(CC)c1=O` showed an IC50 in the series on CX-1 (Homo sapiens, CX-1) of 390 nM.

As to `CC(=O)[O-].CCn1c(=O)/c(=C2\Sc3ccccc3N2C)s/c1=C\c1cccc[n+]1CC`, the figures for the LD50 in series [2] and in series [4] were 20 mg/kg and 50 mg/kg, respectively. In the series on Mus musculus [11], the TI is 76.5%. The T/C in the series with Mus musculus [12] is more than 310%. Also, the solubility in series [8] and in series [9] was more than 5000 µg/mL each time. Moreover, the IC50 came to 1100 nM with CX-1 (cx-1), 860 nM with KB (kb) and 63.2 µM in the series with CV-1 [13].

With `CCn1c(=O)/c(=C2\Sc3ccc4ccccc4c3N2C)s/c1=C\c1sc2c3ccccc3ccc2[n+]1CC.[Cl-]`, in the series on Mus musculus [14], the T/C stood at 112%. For the same compound, the IC50 in the series on CX-1 (Homo sapiens, CX-1) was found to be 50 nM; in the series with KB (Homo sapiens, KB), 340 nM.

On to `CCCC[n+]1c(/C=c2\s/c(=C\C=C3/SCCN3CC)c(=O)n2CC)sc2c3ccccc3ccc21`, for which the half-maximal inhibitory concentration (IC50) was 30 nM in the series with CX-1 (Homo sapiens, CX-1) and 460 nM in the series on KB (Homo sapiens, KB).

Regarding `CC(=O)[O-].CCn1c(=O)/c(=C2\Sc3ccccc3N2C)s/c1=C\c1oc2ccccc2[n+]1CC`, the LD50 in series [2] was more than 10 mg/kg; in series [4], 10 mg/kg. Besides, the IC50 came out at 14.7 µM in the series on CV-1 [3]; 180 nM in the series on CX-1 (Homo sapiens, CX-1); 1130 nM in the series on KB (Homo sapiens, KB). Besides, the T/C with Mus musculus [12] was found to be 140%.

As to `CC(=O)[O-].CCn1c(=O)/c(=C2\Sc3ccccc3N2C)s/c1=C\c1scc(C)[n+]1CC`, the results for the LD50 in [2] and in [4] were 20 mg/kg and 30 mg/kg, respectively. Moreover, the IC50 in the series with CV-1 [3] was 23.6 µM; in the series on CX-1 (Homo sapiens, CX-1), 110 nM; in the series on KB (Homo sapiens, KB), 950 nM. In addition, the T/C in the series with Mus musculus [15] is more than 173%.

As to `CC(=O)[O-].CCn1c(=O)/c(=C2\Sc3ccccc3N2C)s/c1=C\C1=[N+](CC)CCS1`, the LD50 in [2] worked out at 15 mg/kg; in series [4] it was 40 mg/kg. In addition, the IC50 in the series with CV-1 [3] worked out at 13.2 µM; in the series on CX-1 (Homo sapiens, CX-1), 1040 nM; in the series on KB (Homo sapiens, KB), 6220 nM. For the same compound, the T/C in the series with Mus musculus [16] is listed as 133%.

As to `CCn1c(=O)/c(=C2\Sc3ccccc3N2C)s/c1=C\c1cccc[n+]1CC.[Cl-]`, the LD50 was 20 mg/kg in [2] and 50 mg/kg in series [4]. Besides, in the series with Mus musculus [11], the TI is 75.5%. Besides, the solubility in series [8] and in [9] was more than 5000 µg/mL throughout. In the series with KB (kb), the IC50 is 810 nM. Further, the T/C in the series on Mus musculus [17] is given as more than 344%.

On to `CCn1c(=O)/c(=C2\Oc3ccccc3N2C)s/c1=C\c1cccc[n+]1CC`, for which the IC50 in the series with CX-1 (Homo sapiens, CX-1) is more than 2400 nM; in the series with KB (Homo sapiens, KB), 3730 nM.

For the compound `CC(=O)[O-].CCn1c(=O)/c(=C2\Sc3ccc4ccccc4c3N2C)s/c1=C\c1oc2c3ccccc3ccc2[n+]1CC`, the T/C in the series on Mus musculus [16] was found to be 120%. In addition, the 50% inhibitory concentration (IC50) is 680 nM in the series on CX-1 (Homo sapiens, CX-1) and 80 nM in the series on KB (Homo sapiens, KB).

Regarding `CC(=O)[O-].CCn1c(=O)/c(=C2\SCCN2C)s/c1=C\c1sc2ccc3ccccc3c2[n+]1CC`, the T/C with Mus musculus [15] is on record as 106%. Besides, the half-maximal inhibitory concentration (IC50) worked out at 160 nM in the series with CX-1 (Homo sapiens, CX-1) and 250 nM with KB (Homo sapiens, KB).

Regarding `CC(=O)[O-].CCn1c(=O)/c(=C2\Sc3ccccc3N2C)s/c1=C\c1ccc2ccccc2[n+]1CC`, the LD50 was 10 mg/kg in [2] and 30 mg/kg in series [4]. Besides, the IC50 stood at 8.7 µM in the series with CV-1 [3]; 280 nM with CX-1 (Homo sapiens, CX-1); 280 nM in the series on KB (Homo sapiens, KB). Moreover, the T/C in the series with Mus musculus [16] was 124%.

For `CCN1CCS/C1=C\C=c1/s/c(=C\c2sc3c4ccccc4ccc3[n+]2CCC(=O)O)n(CC)c1=O`, the IC50 was more than 1500 nM with CX-1 (Homo sapiens, CX-1) and more than 15000 nM with KB (Homo sapiens, KB).

As to `CCN1C=CC=C/C1=C\C=c1/s/c(=C\c2sc3ccc4ccccc4c3[n+]2CC)n(CC)c1=O.[Cl-]`, the T/C in the series on Mus musculus [15] worked out at 122%. The IC50 with CX-1 (Homo sapiens, CX-1) was found to be 80 nM; with KB (Homo sapiens, KB), 770 nM.

As for `CC(=O)[O-].CCn1c(=O)/c(=C2\Sc3ccccc3N2C)s/c1=C\C1CCC[n+]2c1sc1ccccc12` (stereo unspecified), the values for the median lethal dose (LD50) in [2] and in series [4] were 3 mg/kg and 30 mg/kg, respectively. Moreover, the IC50 in the series with CV-1 [3] was found to be 2.9 µM; in the series on CX-1 (Homo sapiens, CX-1), 230 nM; with KB (Homo sapiens, KB), 230 nM. The T/C with Mus musculus [15] was more than 208%.

With `CCN1CCS/C1=C\C=c1/s/c(=C\c2sc3c4ccccc4ccc3[n+]2CC)n(CC)c1=O`, the concentration for half-maximal inhibition (IC50) amounted to 20 nM in the series with CX-1 (Homo sapiens, CX-1) and 320 nM in the series with KB (Homo sapiens, KB).

On to `CCn1c(=O)/c(=C/C=C2\Sc3ccc4ccccc4c3N2C)s/c1=C\c1scc(C)[n+]1CC`, for which the 50% inhibitory concentration (IC50) with CX-1 (Homo sapiens, CX-1) was more than 1800 nM; in the series with KB (Homo sapiens, KB), 2000 nM.

As for `CCn1c(=O)/c(=C2\C=CC=CN2C)s/c1=C\c1sc2ccccc2[n+]1CC`, the IC50 in the series with CX-1 (Homo sapiens, CX-1) is 1760 nM; in the series on KB (Homo sapiens, KB), 2170 nM.

Turning to `CC(=O)[O-].CCN1/C(=C/C=c2\s/c(=C\C3=[N+](CC)CCS3)n(CC)c2=O)C=Cc2ccccc21`, the T/C in the series with Mus musculus [10] is 143%. The IC50 came out at 160 nM with CX-1 (Homo sapiens, CX-1) and 910 nM in the series on KB (Homo sapiens, KB).

These data come from ChEMBL document CHEMBL1131199, “Structure-activity of novel rhodacyanine dyes as antitumor agents” (J Med Chem, 1998).
